Several values for one entry are separate records, joined by “and”; a condition that tells them apart may be missing. Equal entries are not always repeated. Activity calls are given as the source filed them.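 How the source made its calls: active means fitted dose curve reaching 40% activation within the tested dose range; inconclusive means no clear call, values can overlap the other calls; inactive means the rest, or activity opposite the expected rise.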
test system: not listed separately; experiment: HRE-luciferase reporter activators in U2OS cells, dose response, cell-based, luminescence, U2OS HRE-luc, dry powder, set 6 (AID 493195); settings: U2OS HRE-luciferase reporter, luminescence, HIF activation; at 38 µM (top of the series)
In short: (§1)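 Technique – Steady-Glo luciferase luminescence · Test system – human U2OS osteosarcoma cells stably carrying 3×HRE-luciferase reporter · Quantity – 6,000 cells per well · Doses – 8 concentrations, 3-fold steps, 7.5 mM stock · Timing – 24 h compound exposure at 37 °C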

Question: With O=C(c1cc(-c2ccccc2)on1)N1CCC(N2CCCC2)CC1 as the molecule, how does the activation read?
Answer: -0.666% (inactive)

Question: With Cn1c(NC(=O)c2cc(-c3ccccc3)on2)nc2ccccc21 as the molecule, how does the activation read?
Answer: -0.522% (inactive)

Question: For O=C(Nc1cnc2ccccc2c1)c1cc(-c2ccccc2)on1, which activation is on record?
Answer: 0.224% (inactive)

Question: Which activation does the source give for OCC1CCN(Cc2ccc(O)c3ncccc23)CC1 here?
Answer: 44.4% (inactive)

Question: With Cc1ccc(CNC(=O)c2cc(-c3ccccc3)on2)cc1 as the molecule, how does the activation read?
Answer: -0.243% (inactive)

Question: For O=C(c1cc(-c2ccccc2)on1)N1CCC(N2CCOCC2)CC1, which activation is on record?
Answer: -0.46% (inactive)

Question: For O=C(NCc1ccccc1)c1cc(-c2ccccc2)on1, which activation is on record?
Answer: 1.19% (inactive)

Question: For CC1CN(Cc2ccc(O)c3ncccc23)CC(C)O1 (stereo unspecified), which activation is on record?
Answer: 2.48% (inactive)

Question: Which activation does the source give for O=C(Nc1nc2ccccc2s1)c1cc(-c2ccccc2)on1 here?
Answer: 0.068% (inactive)

Question: With Cc1ccccc1CNC(=O)c1cc(-c2ccccc2)on1 as the molecule, how does the activation read?
Answer: -0.171% (inactive)

Question: Which activation does the source give for Oc1ccc(CN2CCc3ccccc3C2)c2cccnc12 here?
Answer: 5.7% (inactive)

Question: For O=C(Nc1cn2ccccc2n1)c1cc(-c2ccccc2)on1, which activation is on record?
Answer: 0.943% (inactive)

Question: Which activation does the source give for O=C(c1cc(-c2ccccc2)on1)N1CCc2cccnc21 here?
Answer: -0.142% (inactive)

Question: Which activation does the source give for Cc1ccc(NC(=O)c2cc(-c3ccccc3)on2)cn1 here?
Answer: -0.191% (inactive)

Question: With CN1CCN(C(=O)c2cc(-c3ccccc3)on2)CC1 as the molecule, how does the activation read?
Answer: -0.469% (inactive)

Question: Which activation does the source give for Cn1c(-c2ccccc2)cnc1Nc1nc(-c2ccccn2)nnc1-c1ccccc1 here?
Answer: -1.62% (inactive)

Question: For CC(C)(C)CCNC(=O)c1cc(-c2ccccc2)on1, which activation is on record?
Answer: 9.01% (inactive)

Question: Which activation does the source give for O=C(Nc1ncc2ccccc2n1)c1cc(-c2ccccc2)on1 here?
Answer: 0.873% (inactive)

Question: With O=C(NC1Cc2ccccc2C1)c1cc(-c2ccccc2)on1 as the molecule, how does the activation read?
Answer: 0.84% (inactive)

Question: For O=C(NC1CCc2ccccc2C1)c1cc(-c2ccccc2)on1 (stereo unspecified), which activation is on record?
Answer: 1.01% (inactive)

Question: For O=C(NCCCO)c1cc(-c2ccccc2)on1, which activation is on record?
Answer: 16.3% (inactive)

Question: For O=C(c1cc(-c2ccccc2)on1)N1CCC(CO)CC1, which activation is on record?
Answer: 0.347% (inactive)

Question: For O=C(NCCN1CCOCC1)c1cc(-c2ccccc2)on1, which activation is on record?
Answer: 20.9% (inactive)

Question: Which activation does the source give for O=C(NCC1CCCCC1)c1cc(-c2ccccc2)on1 here?
Answer: 1.39% (inactive)

Question: With O=C(c1cc(-c2ccccc2)on1)N1CCN(c2ccncc2)CC1 as the molecule, how does the activation read?
Answer: -0.05% (inactive)

Question: For O=C(NCC1CC1)c1cc(-c2ccccc2)on1, which activation is on record?
Answer: 19.6% (inactive)

Question: Which activation does the source give for N#CC1(c2ccccc2)CCN(Cc2ccc(O)c3ncccc23)CC1 here?
Answer: 7.8% (inactive)

Question: Which activation does the source give for O=C(Nc1ccc2ccccc2n1)c1cc(-c2ccccc2)on1 here?
Answer: -0.178% (inactive)

Question: With O=C(NCCN1CCCCC1)c1cc(-c2ccccc2)on1 as the molecule, how does the activation read?
Answer: 0.598% (inactive)

Question: Which activation does the source give for Cc1cccc(NC(=O)c2cc(-c3ccccc3)on2)n1 here?
Answer: -0.083% (inactive)

Question: For CC(C)(C)OC(=O)N1CCN(Cc2ccc(O)c3ncccc23)CC1, which activation is on record?
Answer: 9.74% (inactive)

Question: For O=C(Nc1ncc(-c2ccccc2)o1)c1cc(-c2ccccc2)on1, which activation is on record?
Answer: -0.076% (inactive)

Question: With Oc1ccc(CNC2CCc3ccccc32)c2cccnc12 (stereo unspecified) as the molecule, how does the activation read?
Answer: 15.9% (inactive)

Question: Which activation does the source give for Cn1c(-c2ccccc2)cnc1NC(=O)c1cc(-c2ccccc2)on1 here?
Answer: -0.441% (inactive)

Question: Which activation does the source give for CN(C)CCNC(=O)c1cc(-c2ccccc2)on1 here?
Answer: 0.398% (inactive)

Question: Which activation does the source give for O=C(Nc1nc(-c2ccccc2)cs1)c1cc(-c2ccccc2)on1 here?
Answer: -0.156% (inactive)

Question: For Cc1cccc(CNC(=O)c2cc(-c3ccccc3)on2)c1, which activation is on record?
Answer: -0.241% (inactive)

Question: With O=C(Nc1nnc(-c2ccccc2)s1)c1cc(-c2ccccc2)on1 as the molecule, how does the activation read?
Answer: -0.274% (inactive)

test system: U2OS HRE-luciferase reporter, luminescence, HIF activation; experiment: as above; settings: not given
In short: as §1

Question: Which AC40 does the source give for c1ccc(-c2nnc(-c3ccccn3)nc2NCC2CCOCC2)cc1 here?
Answer: 18.3 µM

Question: With Oc1ccc(CN2CCC(Cc3ccccc3)CC2)c2cccnc12 as the molecule, how does the AC40 read?
Answer: 26.5 µM

Question: Which AC40 does the source give for Oc1ccc(CNC2Cc3ccccc3C2)c2cccnc12 here?
Answer: 32.6 µM

Question: For CC(C)(C)c1ccc(CNc2nc(-c3ccccn3)nnc2-c2ccccc2)cc1, which AC40 is on record?
Answer: 1.13 µM

Question: With c1ccc(-c2nnc(-c3ccccn3)nc2NCCCN2CCOCC2)cc1 as the molecule, how does the AC40 read?
Answer: 10.7 µM

Question: For c1ccc(CNc2nc(-c3ccccn3)nnc2-c2ccccc2)cc1, which AC40 is on record?
Answer: 5.43 µM

Question: For Oc1ccc(CN2CCc3ccccc3C2)c2cccnc12, which AC40 is on record?
Answer: 5.32 µM

Question: Which AC40 does the source give for c1ccc(-c2nnc(-c3ccccn3)nc2N2CCC(C3CCCCC3)C2)cc1 (stereo unspecified) here?
Answer: 1.78 µM

Question: Which AC40 does the source give for c1ccc(-c2cccc(CNc3nc(-c4ccccn4)nnc3-c3ccccc3)c2)cc1 here?
Answer: 1.27 µM

Question: With C=CCNc1nc(-c2ccccn2)nnc1-c1ccccc1 as the molecule, how does the AC40 read?
Answer: 6.56 µM

Question: For Cc1ccc(CNc2nc(-c3ccccn3)nnc2-c2ccccc2)cc1, which AC40 is on record?
Answer: 2.72 µM

Question: With CC(Nc1nc(-c2ccccn2)nnc1-c1ccccc1)c1ccccc1 (stereo unspecified) as the molecule, how does the AC40 read?
Answer: 2.53 µM

Question: For c1ccc(-c2cnc(Nc3nc(-c4ccccn4)nnc3-c3ccccc3)s2)cc1, which AC40 is on record?
Answer: 31.4 µM

Question: With C[C@H](Nc1nc(-c2ccccn2)nnc1-c1ccccc1)C1CCCCC1 as the molecule, how does the AC40 read?
Answer: 2.23 µM

Question: For O=C(NCCCCO)c1cc(-c2ccccc2)on1, which AC40 is on record?
Answer: 24.2 µM

Question: For c1ccc(-c2nnc(-c3ccccn3)nc2Nc2nc3ccccc3s2)cc1, which AC40 is on record?
Answer: 5.02 µM

Question: For c1ccc(-c2nnc(-c3ccccn3)nc2N2CCN(c3ccncc3)CC2)cc1, which AC40 is on record?
Answer: 7.78 µM

Question: With c1ccc(CCNc2nc(-c3ccccn3)nnc2-c2ccccc2)cc1 as the molecule, how does the AC40 read?
Answer: 2.14 µM

Question: With COc1ccc(CNc2nc(-c3ccccn3)nnc2-c2ccccc2)cc1 as the molecule, how does the AC40 read?
Answer: 2.51 µM

Question: For c1ccc(-c2nnc(-c3ccccn3)nc2NCCN2CCOCC2)cc1, which AC40 is on record?
Answer: 11.6 µM

Question: With Cc1ccccc1CNc1nc(-c2ccccn2)nnc1-c1ccccc1 as the molecule, how does the AC40 read?
Answer: 4.31 µM

Question: With Oc1ccc(CN2CCC3CCCCC3C2)c2cccnc12 (stereo unspecified) as the molecule, how does the AC40 read?
Answer: 21.3 µM

Question: Which AC40 does the source give for c1ccc(-c2nnc(-c3ccccn3)nc2NCCc2ccccn2)cc1 here?
Answer: 10.1 µM

Question: With c1ccc(-c2csc(Nc3nc(-c4ccccn4)nnc3-c3ccccc3)n2)cc1 as the molecule, how does the AC40 read?
Answer: 24.6 µM

Question: Which AC40 does the source give for c1ccc(-c2nnc(-c3ccccn3)nc2NCC2CCCCC2)cc1 here?
Answer: 4.15 µM

Question: For c1ccc(-c2nnc(-c3ccccn3)nc2N2CCC(N3CCOCC3)CC2)cc1, which AC40 is on record?
Answer: 8.15 µM

Question: With Cc1ccc(CNc2nc(-c3ccccn3)nnc2-c2ccccc2)cc1C as the molecule, how does the AC40 read?
Answer: 1.48 µM

Question: For c1ccc(-c2ccc(CNc3nc(-c4ccccn4)nnc3-c3ccccc3)cc2)cc1, which AC40 is on record?
Answer: 0.917 µM

Question: For c1ccc(-c2nnc(-c3ccccn3)nc2N2CCC(c3ccccc3)C2)cc1 (stereo unspecified), which AC40 is on record?
Answer: 1.54 µM

Question: Which AC40 does the source give for c1ccc(-c2nnc(-c3ccccn3)nc2NCc2ccccn2)cc1 here?
Answer: 18.5 µM

Question: For CN1CCN(c2nc(-c3ccccn3)nnc2-c2ccccc2)CC1, which AC40 is on record?
Answer: 15.8 µM

Question: For COc1cccc(CNc2nc(-c3ccccn3)nnc2-c2ccccc2)c1, which AC40 is on record?
Answer: 2.43 µM

Question: Which AC40 does the source give for OCC1CCN(c2nc(-c3ccccn3)nnc2-c2ccccc2)CC1 here?
Answer: 18.8 µM

Question: With c1ccc(-c2nnc(-c3ccccn3)nc2NCc2cccnc2)cc1 as the molecule, how does the AC40 read?
Answer: 20.7 µM

Question: With Cc1cccc(Nc2nc(-c3ccccn3)nnc2-c2ccccc2)n1 as the molecule, how does the AC40 read?
Answer: 11.2 µM

Question: With Cc1cccc(CNc2nc(-c3ccccn3)nnc2-c2ccccc2)c1 as the molecule, how does the AC40 read?
Answer: 3.83 µM

Question: For CCCCNC(=O)c1cc(-c2ccccc2)on1, which AC40 is on record?
Answer: 28.5 µM

Question: Which AC40 does the source give for OCCCNc1nc(-c2ccccn2)nnc1-c1ccccc1 here?
Answer: 16.7 µM

Question: Which AC40 does the source give for CN(C)c1nc(-c2ccccn2)nnc1-c1ccccc1 here?
Answer: 10.5 µM

Question: For Cc1ccc(Nc2nc(-c3ccccn3)nnc2-c2ccccc2)cn1, which AC40 is on record?
Answer: 9.36 µM

Question: For COc1ccccc1N1CCN(Cc2ccc(O)c3ncccc23)CC1, which AC40 is on record?
Answer: 33 µM

Question: Which AC40 does the source give for c1ccc(-c2nnc(-c3ccccn3)nc2NCC2CC2)cc1 here?
Answer: 7.2 µM

Question: With CC(C)(C)CCNc1nc(-c2ccccn2)nnc1-c1ccccc1 as the molecule, how does the AC40 read?
Answer: 3.35 µM and 1.68 µM

Question: With C[C@@H](Nc1nc(-c2ccccn2)nnc1-c1ccccc1)C1CCCCC1 as the molecule, how does the AC40 read?
Answer: 4.3 µM

Question: For Clc1cccc(CNc2nc(-c3ccccn3)nnc2-c2ccccc2)c1, which AC40 is on record?
Answer: 1.87 µM

Question: Which AC40 does the source give for O=C(NCCCn1ccnc1)c1cc(-c2ccccc2)on1 here?
Answer: 26.5 µM

Question: Which AC40 does the source give for c1ccc(-c2nnc(Nc3nc(-c4ccccn4)nnc3-c3ccccc3)s2)cc1 here?
Answer: 4.75 µM

Question: For c1ccc(-c2nnc(-c3ccccn3)nc2Nc2cnc3ccccc3n2)cc1, which AC40 is on record?
Answer: 7.11 µM
